Data set [1] deals with RAW264.7. The experiment in a line: Induction of [3H]cholesterol efflux in mouse RAW264.7 cells after 24 hrs by scintillation counting. Type of data set: functional, cell-based. Conditions: Mus musculus, RAW264.7; read-out: EC50; call rule not given here. In outline: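 Cholesterol efflux from RAW macrophages; EC50 reported in µM as the mean of three experiments.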
Data set [2] is described as follows: Toxicity in human RBC assessed as hemolysis. Type of data set: cell-based, Erythrocyte. Conditions: red blood cells (RBC). In outline: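 Red blood cell lysis assay; cytotoxicity reported as IC50 in µM.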
Data set [3] concerns RAW264.7. The experiment in a line: Cytotoxicity against mouse RAW264.7 cells after 24 hrs by MTT assay. Type of data set: cell-based. Conditions: RAW264.7, 24 h. Put shortly:
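RAW macrophage cytotoxicity examined at peptide concentrations up to 160 µM.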
In general terms: Tetrazolium assays rely on reduction of a dye to a coloured formazan, in cell work by metabolically active cells.

The subject of data set [4] is Plasma. The experiment in a line: Increase in pre-beta-HDL level in human plasma after 1 hr by ELISA. Type of data set: functional, cell-free. In outline:
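Peptides were titrated into human plasma, with concentrations expressed in µg/ml, and pre-β-HDL was read out by ELISA using a pre-β antibody.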
A general note: An ELISA detects its analyte on a solid surface through an enzyme-linked reagent.

Data set [5] has as its system Plasma. The experiment in a line: Incorporation into HDL fraction in wild type mouse plasma at 0.25 mg/ml after 2 hrs by size exclusion chromatography analysis. (Size exclusion chromatography separates by hydrodynamic size, large species first.)
Data set [6] concerns RAW264.7. The experiment in a line: Induction of [3H]cholesterol efflux in mouse RAW264.7 cells at 100 uM after 24 hrs by scintillation counting. Type of data set: functional, cell-based.

Here are results for two compounds from ChEMBL document CHEMBL1153146, “Novel potent apoA-I peptide mimetics that stimulate cholesterol efflux and pre-beta particle formation in vitro” (Bioorg Med Chem Lett, 2010).

Non-standard residues stand in square brackets, D forms with d. Residues, ends and D or L forms follow the SMILES beside them. Aib = CC(C)(N)C(=O)O A value given as a limit tells only on which side of the number the result lay.

The term EC50 denotes the concentration needed to bring the measured effect to its halfway point. The IC50 is the point on the concentration scale where inhibition reaches its midpoint. With `C=CCCCCC[C@H](NC(=O)[C@H](CCC(=O)O)NC(=O)[C@H](CC(N)=O)NC(=O)[C@H](CC(C)C)NC(=O)[C@H](CCCCN)NC(=O)[C@H](CCC(=O)O)NC(=O)[C@H](CCCNC(=N)N)NC(=O)[C@@H](CCCCC=C)NC(=O)[C@H](CCC(=O)O)NC(=O)[C@H](CC(=O)O)NC(=O)[C@H](CC(C)C)NC(=O)[C@@H](NC(=O)[C@@H]1CCCN1)C(C)C)C(=O)N[C@@H](CC(C)C)C(=O)N[C@@H](CCC(=O)O)C(=O)N[C@@H](C)C(=O)N[C@@H](CC(C)C)C(=O)N[C@@H](CCCCN)C(=O)N[C@@H](CCC(N)=O)C(=O)N[C@@H](CCCCN)C(=O)N[C@@H](CC(C)C)C(=O)N[C@@H](CCCCN)C(=O)O`, the EC50 with RAW264.7 [1] is 0.8 µM. Besides, the IC50 in data set [2] is more than 160 µM; with RAW264.7 [3] it was more than 160 µM; in the data set with Plasma [4] it was “Active”; in the data set on Plasma [5], “Active”.
In turn, `CC(C)C[C@H](NC(=O)[C@H](C)NC(=O)[C@H](CCC(=O)O)NC(=O)[C@H](CC(C)C)NC(=O)C(C)(C)NC(=O)[C@H](CCC(=O)O)NC(=O)[C@H](CC(N)=O)NC(=O)[C@H](CC(C)C)NC(=O)[C@H](CCCCN)NC(=O)[C@H](CCC(=O)O)NC(=O)[C@H](CCCNC(=N)N)NC(=O)[C@H](Cc1ccccc1)NC(=O)[C@H](CCC(=O)O)NC(=O)[C@H](CC(=O)O)NC(=O)[C@H](CC(C)C)NC(=O)[C@@H](NC(=O)[C@@H]1CCCN1)C(C)C)C(=O)N[C@@H](CCCCN)C(=O)N[C@@H](CCC(N)=O)C(=O)N[C@@H](CCCCN)C(=O)N[C@@H](CC(C)C)C(=O)N[C@@H](CCCCN)C(=O)O` (H-PVLDEFREKLNE[Aib]LEALKQKLK-OH) yielded a cholesterol efflux in the data set on RAW264.7 [6] of 6%. For the same compound, the IC50 (in data set [2]; in the data set with RAW264.7 [3]) was more than 160 µM each time.
